Reference: ChEMBL document CHEMBL5696442, “Discovery of type II inhibitors of TGFβ-activated kinase 1 (TAK1) and mitogen-activated protein kinase kinase kinase kinase 2 (MAP4K2)” (J Med Chem, 2015)

Columns and labels:
[1] = molecular target: Serine/threonine-protein kinase A-Raf (Homo sapiens) (UniProt P10398); test: Inhibition of ARAF Lys2 labeling site in human A-375 cells at 0.05 uM by KiNativ Profiling analysis relative to control; assay type: cell-based
[2] = molecular target: Mitogen-activated protein kinase kinase kinase kinase 3 (Homo sapiens) (UniProt Q8IVH8); test: Inhibition of MAP4K3 (unknown origin) at 10 uM by Ambit Kinomescan binding assay relative to control
[3] = molecular target: T1, Mitogen-activated protein kinase kinase kinase 2 (Homo sapiens) (UniProt Q9Y2U5); test: Inhibition of MAP3K2 K1 labeling site in human Huh-7 cells at 10 uM by KiNativ Profiling analysis relative to control; assay type: cell-based
T1 sequence (whole entry): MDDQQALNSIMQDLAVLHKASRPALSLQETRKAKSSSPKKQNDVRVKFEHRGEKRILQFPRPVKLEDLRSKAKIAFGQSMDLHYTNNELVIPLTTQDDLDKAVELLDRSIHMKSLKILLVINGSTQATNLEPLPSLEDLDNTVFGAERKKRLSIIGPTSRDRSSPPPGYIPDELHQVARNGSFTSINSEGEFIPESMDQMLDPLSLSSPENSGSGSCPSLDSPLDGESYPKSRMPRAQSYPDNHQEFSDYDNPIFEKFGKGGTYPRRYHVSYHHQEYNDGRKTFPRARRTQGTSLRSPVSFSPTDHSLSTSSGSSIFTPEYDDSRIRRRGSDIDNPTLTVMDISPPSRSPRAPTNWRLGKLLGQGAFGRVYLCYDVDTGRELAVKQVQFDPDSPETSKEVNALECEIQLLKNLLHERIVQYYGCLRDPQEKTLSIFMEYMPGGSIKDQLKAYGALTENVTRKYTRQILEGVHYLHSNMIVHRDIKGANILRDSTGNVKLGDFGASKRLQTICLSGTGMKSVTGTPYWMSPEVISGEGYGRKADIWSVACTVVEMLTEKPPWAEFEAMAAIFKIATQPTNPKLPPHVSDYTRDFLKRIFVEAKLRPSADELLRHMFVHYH

[4] = molecular target: Cyclin-dependent kinase 11B (Homo sapiens) (UniProt P21127); test: Inhibition of CDK11 Lys2 labeling site in human Huh-7 cells at 1 uM by KiNativ Profiling analysis relative to control; assay type: cell-based
[5] = molecular target: Serine/threonine-protein kinase Nek6 (Homo sapiens) (UniProt Q9HC98); test: Inhibition of NEK6 Lys2 labeling site harbouring DIKPANVFITATGVVK in human Huh-7 cell lysate at 1 uM by KiNativ Profiling analysis relative to control; assay type: subcellular
[6] = molecular target: Serine/threonine-protein kinase 38 (Homo sapiens) (UniProt Q15208); test: Inhibition of NDR1 Lys1 labeling site in human A-375 cells at 0.5 uM by KiNativ Profiling analysis relative to control; assay type: cell-based
[7] = molecular target: Calcium/calmodulin-dependent protein kinase type II subunit gamma (Homo sapiens) (UniProt Q13555); test: Inhibition of CaMK2g Lys1 labeling site harbouring TSTQEYAAKIINTK in human A-375 cells at 0.05 uM by KiNativ Profiling analysis relative to control; assay type: cell-based
[8] = molecular target: Ribosomal protein S6 kinase alpha-4 (Homo sapiens) (UniProt O75676); test: Inhibition of MSK2 domain1 Lys2 labeling site in human A-375 cells at 5 uM by KiNativ Profiling analysis relative to control; assay type: cell-based
[9] = molecular target: Mitogen-activated protein kinase 1 (Homo sapiens) (UniProt P28482); test: Inhibition of ERK2 (unknown origin) at 1 uM by Ambit Kinomescan binding assay relative to control
[10] = tested on: Tyrosine-protein kinase ABL1 (Homo sapiens), P00519 [T315I]; test: Inhibition of phosphorylated ABL1 T315I mutant (unknown origin) at 1 uM by Ambit Kinomescan binding assay relative to control; values are per cent of control
[11] = molecular target: Ribosomal protein S6 kinase alpha-2 (Homo sapiens) (UniProt Q15349); test: Inhibition of C-terminal RSK3 kinase domain 2 (unknown origin) at 1 uM by Ambit Kinomescan binding assay relative to control
Procedure, shortened: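 In vitro ATP-site competition binding assay against a panel of over 420 kinases (KinomeScan), with compound tested at 10 or 1 μM.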

[12] = molecular target: Ankyrin repeat and protein kinase domain-containing protein 1 (Homo sapiens) (UniProt Q8NFD2); test: Inhibition of ANKK1 (unknown origin) at 1 uM by Ambit Kinomescan binding assay relative to control
[13] = molecular target: Megakaryocyte-associated tyrosine-protein kinase (Homo sapiens) (UniProt P42679); test: Inhibition of CTK (unknown origin) at 1 uM by Ambit Kinomescan binding assay relative to control; values are per cent of control
[14] = molecular target: Cyclin-G-associated kinase (Homo sapiens) (UniProt O14976); test: Inhibition of GAK (unknown origin) at 1 uM by Ambit Kinomescan binding assay relative to control; values are per cent of control

Sequence of Ankyrin repeat and protein kinase domain-containing protein 1 (Homo sapiens) (Q8NFD2 whole entry, the tested form may be a part): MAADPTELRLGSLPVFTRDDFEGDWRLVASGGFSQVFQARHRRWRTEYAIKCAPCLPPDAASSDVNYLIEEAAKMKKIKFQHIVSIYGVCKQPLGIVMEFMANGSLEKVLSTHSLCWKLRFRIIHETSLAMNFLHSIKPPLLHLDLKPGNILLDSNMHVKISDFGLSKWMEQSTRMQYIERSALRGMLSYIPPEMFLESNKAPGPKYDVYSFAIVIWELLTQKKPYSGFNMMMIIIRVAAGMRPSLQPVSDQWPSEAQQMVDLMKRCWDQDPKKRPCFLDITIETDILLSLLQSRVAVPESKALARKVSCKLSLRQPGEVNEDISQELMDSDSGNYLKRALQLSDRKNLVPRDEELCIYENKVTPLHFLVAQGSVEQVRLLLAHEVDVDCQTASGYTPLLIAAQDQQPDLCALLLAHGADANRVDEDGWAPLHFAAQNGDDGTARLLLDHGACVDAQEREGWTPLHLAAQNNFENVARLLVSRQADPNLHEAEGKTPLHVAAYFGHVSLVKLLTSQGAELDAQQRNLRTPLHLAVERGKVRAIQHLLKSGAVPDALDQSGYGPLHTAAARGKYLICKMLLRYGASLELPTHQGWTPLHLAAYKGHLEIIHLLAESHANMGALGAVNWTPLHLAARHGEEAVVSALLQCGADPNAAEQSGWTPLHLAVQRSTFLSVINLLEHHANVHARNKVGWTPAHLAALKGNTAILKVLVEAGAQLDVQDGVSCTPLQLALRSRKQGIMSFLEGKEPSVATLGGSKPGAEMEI
Sequence of Mitogen-activated protein kinase 1 (Homo sapiens) (P28482 whole entry): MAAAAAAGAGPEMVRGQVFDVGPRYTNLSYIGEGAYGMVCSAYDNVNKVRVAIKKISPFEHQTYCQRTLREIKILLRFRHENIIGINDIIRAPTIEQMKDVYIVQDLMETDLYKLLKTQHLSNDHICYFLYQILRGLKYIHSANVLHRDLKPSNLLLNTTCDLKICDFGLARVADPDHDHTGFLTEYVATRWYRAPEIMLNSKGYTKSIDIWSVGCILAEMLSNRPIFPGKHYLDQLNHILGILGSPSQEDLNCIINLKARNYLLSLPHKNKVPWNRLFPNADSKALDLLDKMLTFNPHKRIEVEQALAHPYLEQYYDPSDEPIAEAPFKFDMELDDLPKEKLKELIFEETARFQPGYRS
Sequence of Ribosomal protein S6 kinase alpha-2 (Homo sapiens) (Q15349 whole entry, the tested form may be a part): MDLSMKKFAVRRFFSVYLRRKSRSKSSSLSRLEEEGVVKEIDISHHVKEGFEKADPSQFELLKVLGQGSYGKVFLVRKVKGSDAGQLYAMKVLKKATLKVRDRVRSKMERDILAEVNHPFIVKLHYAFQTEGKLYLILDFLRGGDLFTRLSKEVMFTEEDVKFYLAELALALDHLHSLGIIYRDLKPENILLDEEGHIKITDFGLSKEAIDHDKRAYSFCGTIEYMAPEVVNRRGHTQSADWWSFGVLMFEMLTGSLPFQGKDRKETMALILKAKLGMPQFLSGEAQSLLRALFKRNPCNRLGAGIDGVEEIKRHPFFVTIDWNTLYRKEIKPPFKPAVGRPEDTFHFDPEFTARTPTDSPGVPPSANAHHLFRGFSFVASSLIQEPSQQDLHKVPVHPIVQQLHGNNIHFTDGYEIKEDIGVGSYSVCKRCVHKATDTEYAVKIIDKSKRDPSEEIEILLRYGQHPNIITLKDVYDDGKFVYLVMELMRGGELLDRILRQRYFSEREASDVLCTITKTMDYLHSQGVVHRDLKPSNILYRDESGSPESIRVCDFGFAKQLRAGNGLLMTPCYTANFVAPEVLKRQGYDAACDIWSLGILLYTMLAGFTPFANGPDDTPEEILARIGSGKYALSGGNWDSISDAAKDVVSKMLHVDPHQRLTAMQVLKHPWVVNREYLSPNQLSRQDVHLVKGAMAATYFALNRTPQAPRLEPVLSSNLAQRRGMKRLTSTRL
Sequence of Megakaryocyte-associated tyrosine-protein kinase (Homo sapiens) (P42679 whole entry): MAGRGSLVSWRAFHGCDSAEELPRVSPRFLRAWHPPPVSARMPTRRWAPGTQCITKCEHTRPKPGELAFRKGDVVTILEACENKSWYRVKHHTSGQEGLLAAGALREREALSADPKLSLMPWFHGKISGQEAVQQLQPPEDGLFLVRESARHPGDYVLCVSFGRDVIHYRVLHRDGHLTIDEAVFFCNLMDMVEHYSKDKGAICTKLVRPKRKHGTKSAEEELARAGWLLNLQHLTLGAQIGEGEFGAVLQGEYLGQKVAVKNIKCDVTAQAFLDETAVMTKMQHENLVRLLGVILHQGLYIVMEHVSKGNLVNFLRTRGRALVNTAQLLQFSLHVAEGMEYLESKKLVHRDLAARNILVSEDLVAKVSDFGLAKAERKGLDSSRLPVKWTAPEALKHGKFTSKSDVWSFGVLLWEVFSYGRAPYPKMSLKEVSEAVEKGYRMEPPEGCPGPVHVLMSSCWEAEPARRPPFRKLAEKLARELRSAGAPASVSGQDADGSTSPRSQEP
Sequence of Serine/threonine-protein kinase Nek6 (Homo sapiens) (Q9HC98 whole entry): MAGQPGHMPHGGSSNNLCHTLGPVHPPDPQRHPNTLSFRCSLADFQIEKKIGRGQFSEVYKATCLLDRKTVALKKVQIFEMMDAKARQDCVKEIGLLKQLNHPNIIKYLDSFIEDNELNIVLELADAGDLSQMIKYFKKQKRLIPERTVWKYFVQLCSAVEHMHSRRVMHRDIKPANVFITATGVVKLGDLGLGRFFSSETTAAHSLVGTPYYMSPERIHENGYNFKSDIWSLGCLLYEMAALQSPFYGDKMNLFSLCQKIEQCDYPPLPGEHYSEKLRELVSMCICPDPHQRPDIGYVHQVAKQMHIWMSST
Sequence of Mitogen-activated protein kinase kinase kinase kinase 3 (Homo sapiens) (Q8IVH8 whole entry): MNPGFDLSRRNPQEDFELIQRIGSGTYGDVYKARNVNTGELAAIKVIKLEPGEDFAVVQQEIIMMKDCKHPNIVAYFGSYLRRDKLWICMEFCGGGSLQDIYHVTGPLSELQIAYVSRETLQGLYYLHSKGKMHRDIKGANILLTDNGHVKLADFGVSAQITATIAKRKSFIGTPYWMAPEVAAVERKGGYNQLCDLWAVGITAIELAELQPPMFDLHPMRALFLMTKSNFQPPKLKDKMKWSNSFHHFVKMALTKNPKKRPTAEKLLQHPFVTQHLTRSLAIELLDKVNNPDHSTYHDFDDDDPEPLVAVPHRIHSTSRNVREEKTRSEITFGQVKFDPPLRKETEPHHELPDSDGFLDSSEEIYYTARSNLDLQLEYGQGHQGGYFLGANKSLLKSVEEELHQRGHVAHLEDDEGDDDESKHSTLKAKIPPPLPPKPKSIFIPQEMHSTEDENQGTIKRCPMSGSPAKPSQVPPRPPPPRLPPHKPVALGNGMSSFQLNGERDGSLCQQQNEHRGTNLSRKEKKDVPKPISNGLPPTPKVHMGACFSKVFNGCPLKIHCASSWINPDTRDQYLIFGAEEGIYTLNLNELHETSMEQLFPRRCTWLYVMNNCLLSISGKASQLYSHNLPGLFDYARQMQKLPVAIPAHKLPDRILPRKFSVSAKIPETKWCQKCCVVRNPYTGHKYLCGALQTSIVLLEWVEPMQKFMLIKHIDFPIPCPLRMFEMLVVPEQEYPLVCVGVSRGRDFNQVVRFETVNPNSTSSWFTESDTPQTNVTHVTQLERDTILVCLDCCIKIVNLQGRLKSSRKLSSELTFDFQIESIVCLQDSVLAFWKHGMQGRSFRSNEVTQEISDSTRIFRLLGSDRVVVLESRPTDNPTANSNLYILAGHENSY
Sequence of Ribosomal protein S6 kinase alpha-4 (Homo sapiens) (O75676 whole entry, looked up, the tested form may be a part): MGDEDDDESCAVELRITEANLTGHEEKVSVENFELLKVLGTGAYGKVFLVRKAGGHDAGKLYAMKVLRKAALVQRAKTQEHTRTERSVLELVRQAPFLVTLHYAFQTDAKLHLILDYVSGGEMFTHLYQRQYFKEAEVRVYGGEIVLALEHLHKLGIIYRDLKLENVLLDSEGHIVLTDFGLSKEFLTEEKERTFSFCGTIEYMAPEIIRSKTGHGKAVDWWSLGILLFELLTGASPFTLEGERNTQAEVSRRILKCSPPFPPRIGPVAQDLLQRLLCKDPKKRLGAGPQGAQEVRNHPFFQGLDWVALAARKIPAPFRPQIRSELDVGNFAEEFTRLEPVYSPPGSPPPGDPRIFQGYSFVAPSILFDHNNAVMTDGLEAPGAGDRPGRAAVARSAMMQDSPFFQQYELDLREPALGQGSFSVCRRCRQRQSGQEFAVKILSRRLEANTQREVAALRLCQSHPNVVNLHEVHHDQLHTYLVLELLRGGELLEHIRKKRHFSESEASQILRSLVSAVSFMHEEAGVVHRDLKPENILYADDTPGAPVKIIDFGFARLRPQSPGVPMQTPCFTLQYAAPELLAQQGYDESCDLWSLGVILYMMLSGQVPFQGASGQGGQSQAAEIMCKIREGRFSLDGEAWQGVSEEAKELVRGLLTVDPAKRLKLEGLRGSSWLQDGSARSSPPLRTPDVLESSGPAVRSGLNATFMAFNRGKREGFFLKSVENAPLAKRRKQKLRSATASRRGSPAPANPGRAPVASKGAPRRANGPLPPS
Sequence of Serine/threonine-protein kinase A-Raf (Homo sapiens) (P10398 whole entry): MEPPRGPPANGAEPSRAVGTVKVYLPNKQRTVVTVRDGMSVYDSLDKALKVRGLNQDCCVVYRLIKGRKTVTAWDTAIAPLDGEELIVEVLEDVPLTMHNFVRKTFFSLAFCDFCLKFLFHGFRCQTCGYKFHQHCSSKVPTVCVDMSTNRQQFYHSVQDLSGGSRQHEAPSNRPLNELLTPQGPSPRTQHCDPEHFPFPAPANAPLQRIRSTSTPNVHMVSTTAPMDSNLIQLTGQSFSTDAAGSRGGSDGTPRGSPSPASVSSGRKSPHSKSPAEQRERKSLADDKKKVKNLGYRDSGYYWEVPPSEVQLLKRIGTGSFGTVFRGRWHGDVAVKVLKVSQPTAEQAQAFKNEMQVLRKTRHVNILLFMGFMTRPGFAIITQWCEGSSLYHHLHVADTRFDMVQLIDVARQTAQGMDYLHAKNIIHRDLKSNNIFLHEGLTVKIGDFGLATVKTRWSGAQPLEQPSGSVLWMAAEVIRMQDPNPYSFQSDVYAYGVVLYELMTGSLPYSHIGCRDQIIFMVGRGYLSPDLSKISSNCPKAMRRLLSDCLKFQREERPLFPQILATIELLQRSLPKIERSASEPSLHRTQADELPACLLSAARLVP

Question: For CCN1CCN(Cc2ccc(NC(=O)c3ccc(C)c(Oc4ccnc5[nH]ccc45)c3)cc2C(F)(F)F)CC1, which inhibition [1] is on record?
Answer: 39.3%

Question: And the inhibition [2]?
Answer: 18%

Question: And the inhibition [3]?
Answer: 31.6%

Question: CNc1cc(Oc2cc(C(=O)Nc3cc(N4CCN(C)CC4)cc(C(F)(F)F)c3)ccc2C)ncn1 was tested. Which inhibition [4] did it give?
Answer: 25.8%

Question: And the inhibition [5]?
Answer: -5%

Question: What does the source list for CCN1CCN(Cc2ccc(NC(=O)c3ccc(C)c(/C=C/c4cnc5[nH]ccc5c4OC)c3)cc2C(F)(F)F)CC1?
Answer: inhibition [6]: -0.8%; inhibition [7]: 26.3%; inhibition [8]: 9%; inhibition [9]: 100%; percent of control [10]: 5.4%; inhibition [11]: 67%; inhibition [12]: 6%; residual activity [13]: 60%; residual activity [14]: 7%
